# PABP FP inh: PABP poly(A) RNA binding inhibitors, primary screen, biochemical, fluorescence polarization, uHTS; Polyadenylate-binding protein 1 (Homo sapiens), P11940; calls only at 35 µM; 290,000 compounds, 1% hits;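 also: calls also rest on retests at 20 µM and on dose response follow-up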
# MLLE-PAM2 inh: inhibitors of PABP1 MLLE–PAM2 peptide binding, primary screen, biochemical, fluorescence polarization, FITC-PAM2, GST-MLLE; 360,000 compounds, 0.36% hits; inhibition, % at 20 µM; Polyadenylate-binding protein 1 (Homo sapiens), P11940; in the data active = inhibition above about 35%, passing the limit was not always enough
# eIF4H FP inh: human eIF4H binding inhibitors, primary screen, translation initiation inhibitor project, biochemical, uHTS, fluorescence polarization | Eukaryotic translation initiation factor 4H (Homo sapiens), Q15056 | eIF4H fluorescence polarization binding assay | 290,000 compounds, 0.94% hits | AID 2012, 2009 | inhibition, % at 35 µM;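 also: calls also rest on retests at 20 µM and on dose response follow-up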
# SKN-1 block: suppressors of acrylamide-induced Pgst-4::GFP reporter in worms, primary screen, SKN-1 inhibitor project, whole organism, uHTS, GFP/RFP fluorescence ratio, strain VP596. C. elegans VP596 Pgst-4::GFP/RFP ratio, 24 h. inhibition, % at 21.8 µM. 360,000 compounds, 0.49% hits. AID 624304, 2012;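 active = interference check ratio from 0.5 to 1.5 plus GFP to RFP signal ratio inhibition reaching or exceeding a fixed threshold, cut at about 30% in these data, passing the limit was not always enough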
# MT1-MMP act inh: blockers of MT1-MMP proenzyme processing, primary screen, HT1080 RFP-PRO-GFP cells, GFP/RFP fluorescence | Matrix metalloproteinase-14 (Homo sapiens), P50281 | GFP/RFP ratio fluorescence, overnight; percent of plate control window, DMSO zero | GFP/RFP ratio change, % at 20 µM | 360,000 compounds, 0.061% hits | AID 651647, 2012;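 active = GFP/RFP ratio change of at least 30% with cell ATP level not reduced by more than half and red fluorescence within 50% of control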
#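 Material: RFP-PRO-GFP reporter HT1080 cells. Dosing: single-point 20 µM compound, 1% DMSO. Controls: DMSO and RFP-L50D-GFP cell wells. Timing: cells overnight before dosing, compound overnight, 37 °C, 5% CO2. Measure: GFP/RFP fluorescence ratio.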
# Hits are given with their value; - = inactive; ? = inconclusive; . = no result given; + = active, no number. A selection: hits, their analogues and other compounds. The true share with any hit is near 1.8%. Unless noted, no rule for the calls is given here.
SMILES,PABP FP inh,MLLE-PAM2 inh,eIF4H FP inh,SKN-1 block,MT1-MMP act inh
CC(C)C(=O)Nc1c2c(nn1-c1ccc(F)cc1)CSC2,-,-,-,-,-
CCn1c(SCc2c(Cl)cccc2Cl)nc2nc3c(cc2c1=O)CCCC3,.,-,.,-,-
Fc1ccccc1-c1nc(-c2ccncc2)no1,-,-,-,46,-
N=C1C=CC(=C(c2ccc(N)cc2)c2ccc(N)cc2)C=C1,.,-,.,60,-
O=C(c1cccc(Br)c1)c1nc2ccccc2[nH]c1=O,.,-,.,-,-
Cc1ccc(C)n1-c1nccc(-c2cccs2)n1,+,-,91,-,-
CCNC(=O)N1C[C@H]2CON(C)[C@H]2C[C@H]1c1ccccc1Br,.,-,.,-,-
Cc1cccc(C)c1OCC(=O)N/N=C/C=C/c1ccco1,-,-,-,-,-
O=C(O)CSc1cc(NS(=O)(=O)c2ccc(Cl)cc2)c2ccccc2c1O,-,40,-,-,-
CCOC(=O)C(CC1=CS(=O)(=O)c2ccc(Cl)cc21)(NC(C)=O)C(=O)OCC,.,-,.,-,-
CCc1ccc(-n2c(SCC(=O)Nc3cc(C)[nH]n3)nc3[nH]ncc3c2=O)cc1,-,-,-,39,-
Cc1ccccc1NC(=O)CC1C(=O)Nc2ccccc2N1CC(=O)N(C)C1CCS(=O)(=O)C1 (stereo unspecified),.,-,.,-,-
Cc1ccc(C)c(S(=O)(=O)N(C)C2(C)CCS(=O)(=O)C2)c1 (stereo unspecified),.,-,.,-,-
CCN(CC)CCNC(=O)CCc1c(C)nc2c(c(C)nn2-c2ccc(C)cc2)c1C,-,-,-,-,-
COc1ccc(NC(=O)Cn2nnc(-c3ccccc3NC(=O)C3CC3)n2)cc1,-,-,-,-,-
CN(C)c1ccc(-c2nnc(-c3ccc(S(=O)(=O)C(F)F)cc3)o2)cc1,+,-,68,-,-
CC(Oc1ccc(Br)cc1)C(=O)O/N=C(\N)c1ccncc1 (stereo unspecified),-,-,-,54.0,-
COc1ccccc1-c1ncn(Cc2cccc(-c3ccccc3)c2)c1CC(C)C,.,.,.,-,-
CNC[C@H]1Oc2cc(Br)ccc2S(=O)(=O)N([C@H](C)CO)C[C@H]1C,.,-,.,-,-
COC(=O)C[C@@H]1CC[C@@H](NS(=O)(=O)c2ccccc2OC)[C@@H](CO)O1,.,.,.,-,-
Cc1sc(NC(=O)CCl)c(C(=O)c2ccccc2)c1C,-,37,-,-,-
COc1ccc(C(C)(NC(C)=O)c2nc(-c3cnc4ccccc4c3)cs2)cc1 (stereo unspecified),.,-,.,-,-
Cc1cc(O)ccc1NC(=S)NC(=O)c1cncc(Br)c1,-,44,-,-,-
O=C(Nc1ccc(Cl)cc1)N[C@@H]1CC[C@H](CCNS(=O)(=O)c2ccccc2F)O[C@@H]1CO,.,.,.,-,-
O=C1CCc2cc(S(=O)(=O)NCc3ccc(F)cc3)cc3c2N1CCC3,.,-,.,-,-
SMILES,PABP FP inh,MLLE-PAM2 inh,eIF4H FP inh,SKN-1 block,MT1-MMP act inh
O=C1/C(=C\c2ccco2)SC(=S)N1c1ccc(O)cc1,-,-,81,-,-
CCOC(=O)Cc1csc(NC(=O)/C=C/c2ccc(Br)o2)n1,-,-,-,-,-
O=C(Nc1ccncc1)c1cc(-c2ccccn2)nc2ccccc12,-,-,-,-,-
CC(Cc1ccccc1)NC(=S)CN1CCCC1=S (stereo unspecified),-,-,53,-,-
CC(=O)Oc1cccc(C2C3=C(CC(C)(C)CC3=O)Nc3ccccc3N2C(C)=O)c1 (stereo unspecified),-,-,-,-,-
C[N+]1(CC(=O)OCCCC2CCCCC2)CCCC1,+,-,-,-,-
O=C(c1ccco1)N(CCC(c1ccccc1)c1ccco1)Cc1ccco1 (stereo unspecified),-,-,68,-,-
CC(=O)OCC1=C(C(=O)O)N2C(=O)C(NC(=O)c3ccc(F)cc3)C2SC1 (stereo unspecified),-,-,-,-,-
CCCCn1nnnc1C1(C)CCC(=O)N1CC(F)(F)F (stereo unspecified),.,.,.,-,-
Nc1nnc(CC(=O)N/N=C/c2ccc(-c3ccccc3)o2)s1,+,-,-,-,-
COc1ccc(OCCCC(=O)OCC(=O)Nc2ncc(Cl)cc2Cl)cc1,.,45.4,.,-,-
CCCCC(O)(c1ccc(F)cc1)C(CN1CCOCC1)c1ccc(Cl)cc1 (stereo unspecified),-,-,-,-,-
O=C(N/N=C/c1cccc(OCc2ccccc2)c1)c1cccs1,-,-,-,-,-
COc1ccc(NC(=O)CN2CCN(Cc3ccc4c(c3)OCO4)CC2)cc1OC,-,-,-,37.3,-
CSCCC(=O)N1CC[C@@H](N2CCN(c3ccccc3F)CC2)[C@H](O)C1,-,-,-,-,-
Cc1ccc(C)n1/N=C1/NC(=O)CS1,+,-,92,-,-
c1ccc(-c2nnc(-c3ccco3)o2)cc1,-,-,-,-,-
Fc1ccc(-n2nnc(-c3cccnc3Cl)n2)cc1,-,-,-,67.8,-
Cc1cccc(C)c1NC(=O)c1cc(-c2ccccn2)nc2ccccc12,-,-,+,-,-
Nc1nc(=S)c2ncn(C3OC(CO)C(O)C3O)c2[nH]1 (stereo unspecified),+,-,89,-,-
O=C(O)CSc1cc(C(=O)c2ccccc2O)cn2c(=O)c3c(-c4ccccc4)csc3nc12,+,-,-,-,-
O=C(NC(c1ccc(Cl)cc1)c1cc(Cl)c2cccnc2c1O)c1cccnc1 (stereo unspecified),+,-,?,-,-
CCOC(=O)C1=C(C)N=c2s/c(=C\c3ccc(OC(C)=O)cc3)c(=O)n2C1/C=C/c1ccccc1 (stereo unspecified),-,-,-,-,-
O=S(=O)(NCCN1CCOCC1)c1ccc(F)c(Cl)c1,-,-,-,-,-
COc1ccc(CN2C(=O)c3ccccc3C2c2nnnn2-c2ccc3c(c2)OCCO3)cc1 (stereo unspecified),.,.,.,-,-
O=C(NCCCc1ccccc1)c1ccc(Br)o1,-,-,-,-,-
